Data from ChEMBL document CHEMBL4152356, “Amphipathic sulfonamidobenzamides mimicking small antimicrobial marine natural products; investigation of antibacterial and anti-biofilm activity against antibiotic resistant clinical isolates” (Bioorg Med Chem, 2018).
The source made the active and inactive calls.

Experiments:
[1] = system: Klebsiella pneumoniae; assay: Antibacterial activity against Klebsiella pneumoniae clinical isolates after 24 hrs by microdilution method; format: functional
How it was run: (§1)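 Clinical isolate screen by broth microdilution with about 1-1.2 × 10^6 cells/ml and 24 h incubation. MIC is the lowest concentration with no growth. For isolate collections, MIC90 is the MIC inhibiting ≥90% of isolates. Multidrug resistance was defined as resistance to at least […] antimicrobial class.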

[2] = system: Klebsiella pneumoniae; assay: Antibacterial activity against New Delhi metallo-beta-lactamase 1-producing Klebsiella pneumoniae K6645 clinical isolate after 24 hrs by microdilution method; format: functional; settings: K6645, 24 h; how it was run: as §1
[3] = system: Staphylococcus aureus; assay: Antibacterial activity against methicillin resistant Staphylococcus aureus WIS clinical isolate after 24 hrs by microdilution method; format: functional
How it was run: (§2)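 Broth microdilution in Mueller-Hinton broth (modified CLSI M07-A9), clinical isolates at about 1-1.2 × 10^6 cells/ml. Inoculum mixed 1:1 with serial compound dilutions; stocks made in up to 100% DMSO, final DMSO ≤1%. Incubated 24 h.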

[4] = system: Staphylococcus aureus; assay: Antibacterial activity against methicillin resistant Staphylococcus aureus IHT 99040 clinical isolate after 24 hrs by microdilution method; format: functional; settings: IHT 99040, 24 h; how it was run: as §2
[5] = Selectivity index, ratio of EC50 for human RBC to MIC for methicillin resistant Staphylococcus epidermidis RP62A ATCC 35984/CCUG 31568; format: toxicity; settings: human red blood cells (RBC), read-out: Selectivity Index
How it was run: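 SI = hemolytic EC50 / MRSE MIC. Hemolysis: washed human RBCs (heparinized blood, healthy adult donor) at 10% in PBS pH 7.4, mixed 9:1 with serial compound dilutions, 37 °C for 1 h. 0.05% Triton X-100 set 100% lysis, 0.5% DMSO set baseline. MIC from MHB microdilution, 35 °C, […].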

[6] = system: Escherichia coli; assay: Antibacterial activity against New Delhi metallo-beta-lactamase 1-producing Escherichia coli 50,676,002 clinical isolate after 24 hrs by microdilution method; format: functional; settings: Escherichia coli, 50,676,002, 24 h; how it was run: as §1
[7] = system: Klebsiella pneumoniae; assay: Antibacterial activity against KPC2-producing Klebsiella pneumoniae K4725 clinical isolate after 24 hrs by microdilution method; format: functional; settings: K4725, 24 h; how it was run: as §1
[8] = system: Acinetobacter baumannii; assay: Antibacterial activity against oxacillinase 23-producing Acinetobacter baumannii K44-35 clinical isolate after 24 hrs by microdilution method; format: functional; settings: K44-35, 24 h; how it was run: as §2
[9] = system: MRC5; assay: Cytotoxicity against human MRC5 cells after 72 hrs by MTS assay; format: cell-based; settings: MRC5, 72 h
How it was run: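 MRC-5 lung fibroblasts in DMEM with 10% FBS, 37 °C, 5% CO2; seeded at 4000 cells/well, adhered 24 h, medium replaced. Two-fold dilutions up to 100 µg/ml for 72 h, then MTS for 1 h and absorbance at 485 nm. Controls were 1% DMSO (negative) and 0.5% Triton X-100 (positive). EC50 is the concentration giving 50% inhibition of survival.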

[10] = system: Erythrocyte; assay: Hemolytic activity against human RBC measured after 1 hr; format: cell-based
How it was run: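 Washed human RBCs from a healthy donor (heparinized) at 10% in PBS pH 7.4, mixed 9:1 with serial compound dilutions, 37 °C for 1 h. Baseline set by 0.5% DMSO in 50% PBS, 100% lysis by 0.05% Triton X-100. EC50 is the concentration giving 50% lysis.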

[11] = system: Corynebacterium glutamicum; assay: Antibacterial activity against Corynebacterium glutamicum ATCC 13032 after 48 hrs by microdilution method; format: functional; settings: ATCC 13032, 48 h
How it was run: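 Broth microdilution (CLSI M07-A9, modified) in Mueller-Hinton broth; inoculum about 2.5-3 × 10^4 cells/ml mixed 1:1 with serial compound dilutions. Stock solutions in up to 100% DMSO, final DMSO ≤1%. Incubated 35 °C for 48 h.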

[12] = system: Escherichia coli; assay: Antibacterial activity against Verona integron-encoded metallo-beta-lactamase 29-producing Escherichia coli 50,639,799 clinical isolate after 24 hrs by microdilution method; format: functional; settings: Escherichia coli, 50,639,799, 24 h; how it was run: as §1
[13] = system: Pseudomonas aeruginosa; assay: Antibacterial activity against Verona integron-encoded metallo-beta-lactamase-producing Pseudomonas aeruginosa 50,692,520 clinical isolate after 24 hrs by microdilution method; format: functional; settings: Pseudomonas aeruginosa, 50,692,520, 24 h; how it was run: as §1
[14] = system: Bacillus subtilis; assay: Induction of membrane disruption in Bacillus subtilis 168 expressing luciferase at 4 ug/ml […] by luminescence assay; format: functional, organism-based; settings: subsp. subtilis str. 168

| SMILES | MIC [1] [µg/mL] | MIC [2] [µg/mL] | MIC [3] [µg/mL] | MIC [4] [µg/mL] | selectivity ratio [5] | MIC [6] [µg/mL] | MIC [7] [µg/mL] | MIC [8] [µg/mL] | EC50 [9] [µg/mL] | EC50 [10] [µg/mL] | MIC [11] [µg/mL] | MIC [12] [µg/mL] | MIC [13] [µg/mL] | Activity [14] |
| --- | --- | --- | --- | --- | --- | --- | --- | --- | --- | --- | --- | --- | --- | --- |
| CC(C)(C)c1cc(C(C)(C)C)cc(S(=O)(=O)Nc2cc3ccccc3cc2C(=O)NCCNC(=N)N)c1.Cl | 16 to 32 | 32 | 8 | 8 | 6 | > 32 | > 32 | 32 | 55 | 25 | 2 | ≥ 32 | ≥ 64 |  |
| CN(c1ccc(C(=O)NCCCNC(=N)N)cc1)S(=O)(=O)c1cc(C(C)(C)C)cc(C(C)(C)C)c1.Cl | 32 | 32 | 8 | 8 | 14 | ≥ 32 | ≥ 32 | ≥ 32 | 36 | 55 | 2 | 32 | 32 | Active |
